High-throughput results (PubChem)
m-calpain inh: blocks pig calpain II enzyme activity | purified calpain II, fluorogenic peptide substrate, 30 min | inhibition, % at 16 µM | 0.37% of 220,000 active | AID 1236;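 active means inhibition above about 50%, limit read from the data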
WT yeast gro inh: growth inhibition of WT yeast, mitochondrial fusion screen; mitochondrial fusion phenotypic screen, WT strain; inhibition, % at 10 µM; 2.1% of 190,000 active; AID 1362; in the data active means inhibition above about 58%; tested in S. cerevisiae
Rad51 HR inh: blocks human Rad51 in homologous recombination. 0.085% of 200,000 active. inhibition, % at 10 µM. Q06609. hRad51 DNA strand exchange, fluorescence dequenching;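 active means inhibition above 40% at the single screening dose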;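 further: 0% = DMSO control wells and 100% = blanks with heterologous ssDNA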
Target sequence (Q06609 whole entry, looked up): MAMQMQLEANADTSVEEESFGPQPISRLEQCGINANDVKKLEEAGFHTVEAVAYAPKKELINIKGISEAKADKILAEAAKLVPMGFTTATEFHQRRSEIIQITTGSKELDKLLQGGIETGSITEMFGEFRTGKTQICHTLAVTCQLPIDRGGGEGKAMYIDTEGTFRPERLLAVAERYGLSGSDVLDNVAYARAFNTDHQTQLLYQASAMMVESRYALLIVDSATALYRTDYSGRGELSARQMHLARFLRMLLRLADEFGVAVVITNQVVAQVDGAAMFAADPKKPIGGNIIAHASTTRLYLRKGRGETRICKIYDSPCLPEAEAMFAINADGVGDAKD
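Material: Human Rad51 nucleoprotein filaments preassembled on unlabelled ssDNA | Also added: Labelled 47-mer dsDNA for strand exchange | Dosing: Single dose, 10 µM final compound | Schedule: 30-min compound preincubation and 15-min exchange, both room temperature | Technique: Fluorescence dequenching at 485/520 nm | Measure: Percent inhibition relative to plate controls and blanks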
PMI act hi M6P: increases human PMI activity with near-saturating mannose 6-phosphate. P34949. coupled PMI enzyme assay, resazurin fluorescence, 20 min; stronger effect = higher value; 1 = untreated enzyme, 0 = substrate-free blank. 0.34% of 190,000 active. activation factor at 20 µM. AID 1216;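 active means activation factor of 2 or more at 20 µM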
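Material: human phosphomannose isomerase with PGI, G6PDH, diaphorase coupling enzymes / Reagent: Man-6-P substrate 1.0 mM / Dosing: single compound dose of 20 µM, 1% DMSO final / Incubation: enzyme reaction with compound 20 min at room temperature / Signal: resorufin fluorescence (Ex 544/Em 590 nm) from resazurin via diaphorase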
Lmaj promast: inhibitors of Leishmania major promastigote growth; 9% of 200,000 active; Leishmania major promastigotes, resazurin fluorescence viability; inhibition, % at 10 µM; in the data active means inhibition above about 50%;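 further: promastigotes grown with compound for 44 hours at 28 °C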
PMI act: phosphomannose isomerase (human) activation | purified human PMI, coupled resazurin fluorescence, 20 min; stronger effect = higher value; 1 = vehicle control, 0 substrate-free wells | activation factor at 20 µM | 0.005% of 190,000 active | AID 1214 | P34949;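 active means activation factor of 2 or more at 20 µM, relative to plate controls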
The depositor's hits bear a star; i = inactive; · = not tested or not shown. Sampled rows, rich in hits. Any-hit rate of the full collection: about 9.8%.

SMILES | m-calpain inh | WT yeast gro inh | Rad51 HR inh | PMI act hi M6P | Lmaj promast | PMI act
CSc1nnc2c(n1)OC=Nc1ccc(Br)cc1-2 | -7.3 | · | 4.5 | · | · | ·
CCOC(=O)c1ccc(NC(=O)C(=O)NCc2ccco2)cc1 | -38.2 | -14.6 | -9.2 | 1.1 | -3.0 | 1
CCSc1nnc2nc3[nH]c4c(C)cccc4c3nn12 | -9.0 | -0.3 | 9.3 | 1 | 41.6 | 1
COC(=O)c1cc(OC)c(OC)cc1NC(=S)N1CCCCC1 | 30.4 | 8.4 | -4.2 | 1 | 89.0* | 0.9
COc1cc(/C=C/c2nc3ccc([N+](=O)[O-])cc3s2)ccc1OCC(=O)O | -2.4 | · | -0.8 | · | · | ·
CCN(CC)S(=O)(=O)c1cccc(C(=O)OCC(=O)Nc2ccc3c(c2)c2ccccc2n3CC)c1 | -16.0 | 2.4 | -8.9 | 0.6 | 1.8 | 0.9
O=S(=O)(NCc1cc(-c2ccccc2Cl)no1)c1ccc(Cl)cc1 | 10.9 | 19.2 | 2.0 | 1 | -1.4 | 0.9
O=C(CNC(=O)c1cccc(F)c1)N/N=C/c1cc(Br)ccc1OC(=O)/C=C/c1ccco1 | -198.4 | 16.2 | -8.9 | 1.1 | 84.4* | 1
CCOc1ccc(NC(=O)Nc2cc(OCC(F)(F)F)cc(OCC(F)(F)F)c2)cc1 | -3.9 | 3.8 | -7.5 | 0.9 | 14.0 | 0.8
Cc1cc(C)cc(N(CC(=O)NCC2CCCO2)C(=O)CCC(=O)Nc2cc(C)on2)c1 (centres undefined) | 4.8 | 99.0* | · | 1 | -3.5 | 1
CN(C)CC(C(=O)c1ccccc1)c1ccccc1 (centres undefined) | -18.3 | 77.1* | 2.8 | 1 | 100.2* | 0.9
CCN(CC)CCN(Cc1cc2cc(C)cc(C)c2[nH]c1=O)C(=S)NCc1ccco1 | -18.2 | 1.7 | · | 0.9 | 38.1 | 0.9
S=C(NCCc1ccccc1)N1CCN(C23CC4CC(CC(C4)C2)C3)CC1 | 31.0 | 18.8 | · | 0.9 | 28.3 | 1
CCOc1ccc(C(=O)Nc2ccc(-c3cc4ccccc4oc3=O)c(C)c2)cc1[N+](=O)[O-] | -28.2 | -7.6 | 3.8 | 1.1 | 55.5* | 0.9
CC(=O)Nc1ccc2nc3c(=O)n(C)c(=O)n(C)c3nc2c1 | -197.8 | · | -26.9 | · | · | ·
O=C(Cn1cnc([N+](=O)[O-])n1)N/N=C/c1cccc(Cl)c1 | 23.4 | -3.8 | 23.1 | 0.9 | 63.4* | 1
CS(=O)(=O)N(CC(=O)Nc1ccccc1C(=O)NCCc1ccccc1)c1ccc2c(c1)OCCO2 | 18.4 | 43.0 | -6.8 | 1 | 99.1* | 0.9
O=c1c2ccccc2nc(SCc2cn3ccsc3n2)n1-c1ccccc1F | 51.6* | 10.0 | 5.6 | 0.9 | 13.2 | 0.9
COc1ccc(/C=C2\SC(=S)N(NC(=O)c3ccncc3)C2=O)cc1OC | -6.8 | -13.1 | -69.3 | 0.9 | -4.3 | 1
CC(C)CC(CO)N1CCN(C(=O)c2cccc(C(F)(F)F)c2)CCC1=O (centres undefined) | 9.2 | 14.6 | -25.9 | 1 | -6.6 | 1.1
CCOc1ccccc1OCCOCCN1CC(C)OC(C)C1 (centres undefined) | -8.4 | 1.6 | -5.6 | 0.9 | 63.2* | 0.9
COc1ccc(C/C(N)=N/OC(=O)C(c2ccccc2)c2ccccc2)cc1OC | -20.6 | -23.6 | -3.2 | 0.9 | 64.6* | 0.9
O=C(O)/C=C/C(=O)NC1CC1 | -42.5 | -2.6 | -8.0 | 1.2 | -1.9 | 1.1
O=C(Nc1cccc(Cl)c1N1CCCC1)c1ccc([N+](=O)[O-])o1 | 1.8 | 16.2 | -3.7 | 1 | 86.5* | 1
O=c1[nH]c(-c2ccc(Cl)cc2)cs1 | -0.8 | -13.3 | 6.3 | 0.9 | -4.7 | 0.9
SMILES | m-calpain inh | WT yeast gro inh | Rad51 HR inh | PMI act hi M6P | Lmaj promast | PMI act
C=CCc1cc(C)ccc1OCCOCCn1ccnc1 | -11.0 | 34.1 | -3.0 | 1.2 | 96.8* | 1.1
CCc1cc2c(=O)n(Cc3ccccc3)c(SC3CCOC3=O)nc2s1 (centres undefined) | 53.9* | 11.4 | · | 1 | 0.8 | 1.1
Cn1c(=O)c2c(nc(CN3CCc4ccccc4C3)n2Cc2ccccc2F)n(C)c1=O | 12.6 | 3.1 | 0.2 | 0.8 | 61.2* | 0.8
CCOC(=O)c1ccc(NC(=O)Nc2ncccc2C)cc1 | 51.1* | 1.4 | -10.5 | 1.1 | 9.3 | 1.1
Cc1ccc(S(=O)(=O)Nc2c(C)nc3nc[nH]n3c2=O)c(C)c1 | -22.4 | -21.7 | 1.4 | 1.2 | -6.0 | 1.2
CCC1CCCCN1C(=O)CCc1nnc(C2CCCCC2)o1 (centres undefined) | -21.9 | -10.7 | -4.2 | 1.1 | -0.9 | 1.1
CCOc1cc(N(CC)CC)ccc1/C=C(/C#N)c1nc2ccccc2[nH]1 | -88.2 | -2.3 | · | 0.9 | 79.9* | 0.9
Cc1ccc(S(=O)(=O)N2CCN(C(=O)Cc3ccc4c(c3)OCCO4)CC2)cc1C | 2.8 | 3.5 | 11.7 | 1 | -4.6 | 1
Cc1cccn2c(=O)c3cc(C#N)c(=N)n(CCCN4CCOCC4)c3nc12 | · | · | -3.8 | · | 89.2* | ·
COC(=O)c1cnc(Oc2c(Cl)cc(N)cc2Cl)cc1C(F)(F)F | -7.9 | · | 2.1 | · | · | ·
O=C(Nc1ccc(NC(=O)C2CCCCC2)nc1)c1ccccn1 | 8.7 | 8.9 | -10.9 | 1 | 71.3* | 1
CC(C)OC(=O)c1cccnc1N1CCN(c2cccc(Cl)c2)CC1 | 39.0 | 73.5* | -5.1 | 0.9 | 11.3 | 0.8
CCc1ccccc1NC(=O)/C(C#N)=C\c1ccc(Sc2ccccc2)o1 | 19.4 | -8.5 | -1.5 | 1 | -3.6 | 0.9
O=C(CN1C(=O)NC2(CCCCCCC2)C1=O)NCc1cccs1 | 4.4 | -1.4 | 0.0 | 1 | -2.3 | 0.9
CNc1ccc(Br)cc(C(=O)/C=C/c2ccc(Cl)cc2Cl)c1=O | -127.4 | 16.9 | -73.3 | 0.8 | 98.9* | 0.8
CCCCCCc1cc2cc(C(N)=O)c(=N)oc2cc1O | i | 81.8* | -163.8 | 1.1 | 44.5 | 1
O=S(=O)(NCc1ccccc1F)NCc1ccccc1F | -28.2 | -5.1 | 2.0 | 1.1 | -3.0 | 1
O=C(Nc1ccccc1N1CCOCC1)c1cc(F)cc(F)c1 | -33.4 | 74.4* | 6.5 | 0.9 | 7.0 | 0.9
CN1CCN(CC(=O)Nc2ccc(Oc3ccccc3)cc2)CC1 | -5.5 | 13.6 | -0.5 | 0.9 | 37.7 | 0.8
O=C(CCS(=O)(=O)c1ccc(Br)s1)Nc1ccccc1Br | -3.0 | 10.2 | -2.1 | 0.9 | -4.2 | 0.9
N#C/C(=C\c1ccc(Sc2nc3ccccc3[nH]2)o1)c1ccccc1 | -81.6 | 36.8 | 0.5 | 1 | 18.6 | 0.9
O/N=C/c1ccccc1OCc1ccc(Cl)cc1 | 27.8 | 21.8 | 2.1 | 0.9 | 7.0 | 0.9
CCOc1ccc(S(=O)(=O)N2CCCCC2)c(C)c1C | 56.7* | 31.4 | -7.2 | 0.9 | 81.8* | 0.9
